Screening results as filed in PubChem BioAssay.
This is a sample that favours compounds with a hit; in the whole collection about 2.5% have one here.
MEKK2mut PB1 HTS: MEK5 binding signal on mutant MEKK2 PB1, primary screen, biochemical, multiplex bead flow cytometry, Alexa488-MEK5; Alexa488-MEK5 binding to MEKK2 mutant; actives 0.35% (n = 290,000); percent response, % at 10 µM; in the data active = percent response above about 24%, passing the limit was not always enough
T cell modulator: modulators of CD8 T cell-vesicle binding, primary screen, mouse 2C CD8+ T cells, flow cytometry. 2C CD8+ T cell-vesicle binding; hits give low values. response (vesicle binding), % at 7 µM. actives 0.068% (n = 330,000);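 active = response, share of CD8 T cells binding vesicles, and their 90th percentile fluorescence all below set limits, cut at about 80% in these data, passing the limit was not always enough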;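 also: values below 100% mean blocked vesicle binding to the CD8+ T cells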
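material = purified 2C TCR transgenic mouse naive CD8+ T cells | controls = Unloaded micro-vesicles (low), QL9 vesicles with 0.7% DMSO (high) | detection = cytometric PE anti-B7-1 and Alexa647 anti-CD8 signals after 1% paraformaldehyde fixation | incubation = binding step 1.5 h, 37 °C, antibody labelling 20 min, ice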
MEKK3 PB1 HTS: modulators of MEKK3-MEK5 PB1 binding, primary screen, biochemical, wildtype MEKK3, multiplex bead flow cytometry, Alexa488-MEK5; Mitogen-activated protein kinase kinase kinase 3 (Homo sapiens), Q99759; bead-based flow cytometry, Alexa488-MEK5 binding to MEKK3; actives lie on both sides; 0 = blocked by unlabeled MEK5, 100 = vehicle; binding response (% of control), % at 10 µM; actives 1.4% (n = 290,000); AID 1529, 2009;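 active = binding response more than 3 SD above or below the average of its plate-row segment, actives on both sides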;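 also: Alexa488 bead fluorescence after subtracting the streptavidin-only scavenger bead signal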
Target sequence (Q99759 whole entry, looked up): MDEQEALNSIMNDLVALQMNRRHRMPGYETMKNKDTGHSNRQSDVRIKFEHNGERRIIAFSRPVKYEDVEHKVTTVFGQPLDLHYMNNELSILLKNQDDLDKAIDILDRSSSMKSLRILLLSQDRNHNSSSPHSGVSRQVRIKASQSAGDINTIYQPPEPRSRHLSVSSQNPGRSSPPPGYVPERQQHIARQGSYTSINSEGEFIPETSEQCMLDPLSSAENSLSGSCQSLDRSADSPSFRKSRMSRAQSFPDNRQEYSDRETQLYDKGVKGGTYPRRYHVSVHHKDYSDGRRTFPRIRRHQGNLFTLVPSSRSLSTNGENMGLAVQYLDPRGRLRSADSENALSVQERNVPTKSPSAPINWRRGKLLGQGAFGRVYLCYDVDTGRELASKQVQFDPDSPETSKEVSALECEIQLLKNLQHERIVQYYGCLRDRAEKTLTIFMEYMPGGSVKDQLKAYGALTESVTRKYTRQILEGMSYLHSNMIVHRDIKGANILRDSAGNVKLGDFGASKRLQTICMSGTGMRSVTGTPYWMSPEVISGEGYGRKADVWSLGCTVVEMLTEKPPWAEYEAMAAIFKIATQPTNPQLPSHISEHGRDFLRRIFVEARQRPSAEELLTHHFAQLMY
Rce1 inh: yeast Rce1p protease inhibitors, primary screen, biochemical, fluorescence, cell-free homogeneous; yeast membranes, quenched prenylated peptide cleavage fluorescence; actives 0.27% (n = 290,000); calls only; AID 2563, 2010; CAAX prenyl protease 2 (Saccharomyces cerevisiae (strain ATCC 204508 / S288c)), Q03530;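 active = fall in fluorescence gain of 50% or more versus controls, with final raw signal at or below 3038400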;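 also: plate controls were neutral control wells for no effect and wells lacking membranes for full effect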
UCH37 inh: inhibitors of human UCH37 deubiquitinase, primary screen, biochemical, Ub-AMC cleavage, fluorescence | Ubiquitin carboxyl-terminal hydrolase isozyme L5 (Homo sapiens), Q9Y5K5 | purified proteasome/UCH37 | inhibition, % (test concentration not listed) | actives 0.33% (n = 330,000) | AID 588478, 2011;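 active = mean inhibition over replicate wells above about 20%, limit read from the data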;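 also: 0% = compound-free wells with enzyme and 100% = wells lacking proteasome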
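Material: human UCH37 enzyme supplied as purified proteasome complex / Amount: 0.15 nM proteasome as dispensed / Buffer or medium: pH 7.4 Tris-HCl (50 mM) with ovalbumin, ATP-MgCl2, DTT / Times: preincubation 30 min, reaction 25 min, room temperature / Technique: AMC fluorescence from Ub-AMC cleavage, excitation 355 nm, emission 460 nm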
MEKK2wt PB1 HTS: modulators of MEK5 binding to wildtype MEKK2, primary screen, biochemical, multiplex bead flow cytometry, Alexa488-MEK5; Alexa488-MEK5 binding to MEKK2 WT; actives lie on both sides; actives 1.1% (n = 290,000); Mitogen-activated protein kinase kinase kinase 2 (Homo sapiens), Q9Y2U5; binding response (% of control), % at 10 µM; AID 1531, 2009; in the data active = binding response below about 67% or above about 130%
MEKK2wt confirm: modulators of MEK5 binding to wildtype MEKK2, confirmation, biochemical, single concentration, multiplex bead flow cytometry. actives 2.4% (n = 5,900). shares compounds with MEKK3 PB1 HTS. Alexa488-MEK5 binding to MEKK2 WT; actives lie on both sides. AID 1892, 2009. binding response (% of control), % at 10 µM; in the data active = binding response below about 16% or above about 210%; inactive = in between
MEKK2mut-MEK5: mutant MEKK2 PB1-MEK5 binding signal retest – biochemical, single concentration, multiplex bead flow cytometry, confirmation. shares compounds with MEKK3 PB1 HTS. Alexa488-MEK5 binding to MEKK2 mutant. percent response, % at 10 µM. actives 2% (n = 5,900); in the data active = percent response mostly above about 71%, no sharp cut-off; inactive = mostly below about 38%;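 also: higher means compound restores mutant binding toward wildtype level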
MEKK3-MEK5 inh: MEKK3 wild-type PB1 binding to MEK5, inhibitors, confirmation, biochemical, bead multiplex flow cytometry, single concentration, wildtype | shares compounds with MEKK3 PB1 HTS | Alexa488-MEK5 binding to MEKK3; hits give low values | binding response (% of control), % at 10 µM | actives 1.8% (n = 5,900);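 active = binding response below 72% of control, or above a set upper limit, though filed actives all read lower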;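 also: 100% = DMSO only wells and 0% = binding blocked by excess unlabeled MEK5; lower values mean stronger disruption of MEK5 binding to MEKK3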
The depositor's hits bear a star; i = inactive; . = no result given; + = active, no number; [ ] = dose if it differs, or a comment.

SMILES	MEKK2mut PB1 HTS	T cell modulator	MEKK3 PB1 HTS	Rce1 inh	UCH37 inh	MEKK2wt PB1 HTS	MEKK2wt confirm	MEKK2mut-MEK5	MEKK3-MEK5 inh
O=S(=O)(NCc1ccco1)c1cccc(S(=O)(=O)N2CCOCC2)c1	-31	313	2.0*[inhibitor]	i	1	2.0*[inhibitor]	97	-3	97
Cc1ccc(C)c(N2CCN(C(=O)c3ccc(CSc4nc5ccncc5[nH]4)cc3)CC2)c1	-13	91	1.0*[inhibitor]	i	2	2.0*[inhibitor]	102	4	101
CCNS(=O)(=O)c1ccc(CCC(=O)Nc2ccc3c(c2)OCCO3)cc1	0	271	105	i	0	102	.	.	.
N=c1n(CC(=O)c2ccc([N+](=O)[O-])cc2)c2ccccc2n1Cc1ccc(Cl)cc1	50	171	108	i	13	138*	154	58	108
Cc1cccc(Nc2nc(NCc3ccco3)c3ccccc3n2)c1	14	368	106	i	-92	145*	191	57	106
COC(=O)C1CCN(CCCOc2ccc(CN3CCN(c4ccc([N+](=O)[O-])cc4)CC3)cc2)CC1	30	342	106	i	.	141*	110	4	98
Cn1ccnc1C(=O)C1CCCN(Cc2cn[nH]c2-c2ccc(-c3ccccc3)cc2)C1 (stereo not given)	30	138	116	i	.	148*	109	2	99
CCOC(=O)C(NC(=O)c1ccccc1)(OCc1ccc(F)cc1)C(F)(F)F (stereo not given)	1	273	128*	i	0	106	102	0	103
Cc1ccccc1NC(=O)CSCCN1C(=O)c2ccccc2C1=O	-1	154	74*[inhibitor]	i	1	97	98	0	99
Cc1cc(-c2n[nH]c(=S)n2N=Cc2ccc(Cl)c([N+](=O)[O-])c2)n[nH]1	.	.	.	.	2	.	.	.	.
Cc1c(C)n(Cc2ccccc2)c2ccc(C(=O)NCCCN3CCOCC3)cc12	6	178	99	i	2	112	.	.	.
COc1ccc(C(C)=O)cc1COC(=O)CNC(=O)c1ccccc1F	-1	366	138*	i	0	103	100	6	103
O=C(CNC(=O)c1ccc2c(c1)OCCO2)NN=Cc1cccc(Br)c1	.	.	.	.	2	.	.	.	.
Cc1n[nH]c(=O)nc1N/N=C/c1ccc(O)c([N+](=O)[O-])c1	1	516	129*	i	.	107	99	0	102
CN(C)CCCN1c2ccccc2CCc2ccccc21	7	659	93	i	1	105	.	.	.
C=CCNC(=O)CC(=O)NN=Cc1cccc(C)c1	.	.	.	.	-1	.	.	.	.
O=C1[C@H]2[C@H](C=CC[C@H]2C(=O)N2CCN(c3ccccc3)CC2)CCN1Cc1ccccc1	-1	236	88	i	1	97	.	.	.
COc1ccc(/C=C2\SC(=S)N(CCC(=O)Nc3ccc(O)cc3)C2=O)cc1	3	167	99	i	2	98	.	.	.
O=C(CN(Cc1ccco1)C(=O)c1cccc(Cl)c1)Nc1c(Cl)cc(Cl)cc1Cl	4	636	122*	i	5	117	102	3	104
C#CCOCCOCCOCCNc1nc(N2CCN(C(=O)Cn3cc(CC(C)O)nn3)CC2)nc(N2CCN(C(=O)[C@H]([C@@H](C)O)n3cc(CCCCN)nn3)CC2)n1 (stereo not given in full)	.	.	.	.	-1	.	.	.	.
O=C(NCCCN1CCCCCC1)c1ccc(CS(=O)(=O)Cc2ccccc2F)o1	28*	.	83	.	2	200*	179	41	75
Cc1nn(-c2ccccc2)c(C)c1C=NN1CCN(c2ccccc2)CC1	.	.	.	.	1	.	.	.	.
CC12CCCC[C@@H]1CCC1C2CCC2(C)C1CC[C@@]2(O)CNCCO (stereo not given in full)	25*	850	106	i	3	136*	107	10	87
CC1(C)CC(=O)C(C#N)=C(NCCCO)C1	-3	328	89	i	3	90	.	.	.
O=C(CSc1nnc2ccc(-c3ccccn3)nn12)Nc1ccccc1	.	354	.	i	-36	.	.	.	.
SMILES	MEKK2mut PB1 HTS	T cell modulator	MEKK3 PB1 HTS	Rce1 inh	UCH37 inh	MEKK2wt PB1 HTS	MEKK2wt confirm	MEKK2mut-MEK5	MEKK3-MEK5 inh
COc1ccc(S(=O)(=O)NN=Cc2ccc(OC)c(COc3ccc(C)cc3[N+](=O)[O-])c2)cc1	.	.	.	.	1	.	.	.	.
N#CNC(=Nc1cccc(F)c1)SCc1ccccc1	-2	133	102	i	3	98	.	.	.
CCCOc1ccc(-c2c(C(=O)NN=Cc3cccnc3)nnn2-c2nonc2N)cc1	.	.	.	.	3	.	.	.	.
O=C(Cn1cnc2ccccc21)N/N=C/c1cccs1	2	177	129*	i	.	100	105	-2	103
Cc1ccc(OS(=O)(=O)c2ccccc2)c(C=N/N=C2\NC(=O)C(C)S2)c1 (stereo not given)	.	.	.	.	4	.	.	.	.
CC(C)(C)C(=O)Nc1ccc2oc(-c3cc(F)c(F)cc3Cl)nc2c1	-19	192	1.0*[inhibitor]	i	-9	1.0*[inhibitor]	103	-2	100
COc1cc(OC)c2c(-c3ccccc3)cc(=O)oc2c1C(CCN1CCCCC1)c1ccc(N(C)C)cc1 (stereo not given)	20	130	127	i	3	183*	154	34	104
C#CCOCCOCCOCCNc1nc(N2CCN(C(=O)[C@H]([C@@H](C)CC)n3cc([C@@H](N)CC(C)C)nn3)CC2)nc(N2CCN(C(=O)[C@H](Cc3cc4ccccc4[nH]3)n3cc([C@@H](N)CC(C)C)nn3)CC2)n1	52*	.	108	i	0	151*	252*	169*	116
CC(C)NS(=O)(=O)c1ccc(CCC(=O)Nc2ccc3c(c2)OCCO3)cc1	3	249	164*	i	1	114	101	-2	95
